In ChEMBL document CHEMBL2150971, “Selective depletion of mutant p53 by cancer chemopreventive isothiocyanates and their structure-activity relationships” (J Med Chem, 2011):
Active and inactive are the calls of the source. No cut-off for these calls is given here.

Key:
[1] = system: Cellular tumor antigen p53 (Homo sapiens), P04637 [G245C]; experiment: Induction of p53 G245C mutant depletion in human NCI-H596 cells at 20 uM by immunoblot analysis; type: cell-based
[2] = system: Cellular tumor antigen p53 (Homo sapiens), P04637 [R280K]; experiment: Induction of p53 R280K mutant depletion in human MDA-MB-231 cells at 10 uM by immunoblot analysis; type: cell-based
Method in brief: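 MDA-MB-231 cells treated with 10 µM for 24 h; whole-cell lysates immunoblotted for p53 (DO-1) with β-actin loading control, ECL.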

[3] = system: Cellular tumor antigen p53 (Homo sapiens), P04637 [G245C]; experiment: Induction of conformational changes in p53 G245C mutant in human NCI-H596 cells at 60 uM incubated for 1 hr at 32 degC by tryptophan fluorescence emission spectroscopy; type: cell-based
Method in brief: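 6 µM purified G245C p53 DNA-binding domain incubated 1 h at 32 °C alone, with DMSO or 60 µM agent; intrinsic fluorescence emission 285–400 nm, excitation 280 nm, slit 5 nm, 3 scans averaged.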

[4] = system: Cellular tumor antigen p53 (Homo sapiens), P04637 [G245C]; experiment: Induction of covalent cysteine modification at p53 G245C mutant in human NCI-H596 cells at 100 uM incubated for 1 hr by monochlorobimane fluorometric assay; type: cell-based
MDA-MB-231 [5] = experiment: Induction of apoptosis in human MDA-MB-231 cells expressing p53 R280K mutant at 10 uM incubated for 24 hrs by FITC/Annexin-V staining method; type: functional, cell-based
Method in brief: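 MDA-MB-231 cells at 40–50% confluency treated with DMSO or 10 µM in DMSO for 24 h; washed in cold PBS, stained with FITC-Annexin V and propidium iodide, analysed by flow cytometry; early apoptotic (Annexin V+/PI−) fraction; mean ± SD of three experiments, unequal-variance two-sample t-test.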

[6] = system: Cellular tumor antigen p53 (Homo sapiens), P04637 [G245C]; experiment: Induction of p53 G245C mutant depletion in human NCI-H596 cells at 40 uM incubated for 2 hrs by immunoblot analysis; type: cell-based
Method in brief: (§1)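 H596 cells (G245C p53), maintained in DMEM or RPMI-1640 with 10% FBS, treated either at 15 µM for varying times up to 24 h or at varying concentrations (10–60 µM) for 2 h; whole-cell lysates, equal protein on SDS gels, PVDF, blotted with p53 DO-1 and β-actin antibodies, ECL.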

[7] = system: Cellular tumor antigen p53 (Homo sapiens), P04637 [G245C]; experiment: Induction of p53 G245C mutant depletion in human NCI-H596 cells at 15 uM up to 24 hrs by immunoblot analysis; type: cell-based; method in brief: as §1
[8] = system: Cellular tumor antigen p53 (Homo sapiens), P04637 [G245C]; experiment: Induction of p53 G245C mutant depletion in human NCI-H596 cells at 60 uM after 2 hrs by immunoblot analysis; type: cell-based; method in brief: as §1
[9] = system: Cellular tumor antigen p53 (Homo sapiens), P04637 [G245C]; experiment: Induction of p53 G245C mutant depletion in human NCI-H596 cells at 10 uM incubated for 2 hrs by immunoblot analysis; type: cell-based; method in brief: as §1
[10] = system: Cellular tumor antigen p53 (Homo sapiens), P04637 [G245C]; experiment: Induction of p53 G245C mutant depletion in human NCI-H596 cells at 20 uM incubated for 2 hrs by immunoblot analysis; type: cell-based; method in brief: as §1
[11] = target: Cellular tumor antigen p53 (Homo sapiens) (UniProt P04637); experiment: Induction of p53 depletion in human A549 cells at 20 uM incubated for 2 to 24 hrs by immunoblot analysis; type: cell-based
Method in brief: (§2)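 Wild-type p53 lines HCT116, A549 and MCF-7 treated with 20 µM for 2, 4, 8 and 24 h; lysates immunoblotted for p53 (DO-1) and β-actin, ECL.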

[12] = system: Cellular tumor antigen p53 (Homo sapiens), P04637 [R280K]; experiment: Induction of p53 R280K mutant depletion in human MDA-MB-231 cells at 15 uM by immunoblot analysis; type: cell-based; settings: TDE = time-dependent effect
Method in brief: (§3)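 Mutant-p53 lines SCC-4, MDA-MB-468 and MDA-MB-231 exposed to 15 µM for a time course; lysates immunoblotted with p53 DO-1 and β-actin antibodies, ECL detection.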

[13] = system: Cellular tumor antigen p53 (Homo sapiens), P04637 [R273H]; experiment: Induction of p53 R273H mutant depletion in human MDA-MB-468 cells at 15 uM by immunoblot analysis; type: cell-based; settings: TDE = time-dependent effect; method in brief: as §3
DU-145 = experiment: Induction of p53 […] mutant depletion in human DU145 cells at 10 uM by immunoblot analysis; type: cell-based; settings: TDE = time-dependent effect
Method in brief: (§4)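 DU145 and SW480 cells exposed to 10 µM for a time course; lysates immunoblotted with p53 DO-1 and β-actin antibodies, ECL detection.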

[14] = system: Cellular tumor antigen p53 (Homo sapiens), P04637 [R273H]; experiment: Induction of p53 R273H mutant depletion in human SW480 cells at 10 uM by immunoblot analysis; type: cell-based; settings: TDE = time-dependent effect; method in brief: as §4
[15] = system: Cellular tumor antigen p53 (Homo sapiens), P04637 [P151S]; experiment: Induction of p53 P151S mutant depletion in human SCC4 cells at 15 uM by immunoblot analysis; type: cell-based; settings: SCC-4, TDE = time-dependent effect; method in brief: as §3
[16] = target: Cellular tumor antigen p53 (Homo sapiens) (UniProt P04637); experiment: Induction of p53 depletion in human HCT116 cells at 20 uM incubated for 2 to 24 hrs by immunoblot analysis; type: cell-based; settings: HCT-116; method in brief: as §2
[17] = target: Cellular tumor antigen p53 (Homo sapiens) (UniProt P04637); experiment: Induction of p53 depletion in human MCF7 cells at 20 uM incubated for 2 to 24 hrs by immunoblot analysis; type: cell-based; method in brief: as §2
[18] = target: Cellular tumor antigen p53 (Homo sapiens) (UniProt P04637); experiment: Induction of p53 depletion in human MCF10A cells at 15 uM incubated for 2 to 24 hrs by immunoblot analysis; type: cell-based; settings: MCF-10A
Method in brief: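 MCF-10A normal mammary epithelial cells treated with 15 µM for 2, 4, 8 and 24 h; lysates immunoblotted for p53 (DO-1) and β-actin, ECL.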

[19] = target: Cellular tumor antigen p53 (Homo sapiens) (UniProt P04637); experiment: Induction of p53 activation in human MCF7 cells at 20 uM incubated for 24 hrs by immunoblot analysis; type: cell-based; method in brief: as §2
H1299 [20] = experiment: Induction of temperature sensitive p53 143A mutant depletion in human H1299 cells at 15 uM incubated for 24 hrs at 37 degC by immunoblot analysis; type: cell-based
H1299 [21] = experiment: Induction of temperature sensitive p53 143A mutant depletion in human H1299 cells at 15 uM incubated for 24 hrs at 32.5 degC by immunoblot analysis; type: cell-based
H1299 [22] = experiment: Induction of non-temperature sensitive p53 175H mutant depletion in human H1299 cells at 15 uM incubated for 24 hrs at 37 degC by immunoblot analysis; type: cell-based
H1299 [23] = experiment: Induction of non-temperature sensitive p53 175H mutant depletion in human H1299 cells at 15 uM incubated for 24 hrs at 32.5 degC by immunoblot analysis; type: cell-based
A549 = experiment: Induction of apoptosis in human A549 cells expressing wild type p53 assessed as caspase-3 activation incubated for 24 hrs; type: functional, cell-based
Method in brief: (§5)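 Cells treated with DMSO or drug for 24 h, lysed in ice-cold kit buffer; 100–200 µg protein incubated with Ac-DEVD-p-nitroaniline at 37 °C for 2–4 h; p-nitroanilide read at 405 nm; mean ± SD of three independent experiments.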

NCI-H596 [24] = experiment: Induction of apoptosis in human NCI-H596 cells expressing p53 G245C mutant assessed as caspase-3 activation incubated for 24 hrs; type: functional, cell-based; method in brief: as §5
MCF7 = experiment: Induction of apoptosis in human MCF7 cells expressing wild type p53 assessed as caspase-3 activation incubated for 24 hrs; type: functional, cell-based; method in brief: as §5
MDA-MB-231 [25] = experiment: Induction of apoptosis in human MDA-MB-231 cells expressing p53 R280K mutant assessed as caspase-3 activation incubated for 24 hrs; type: functional, cell-based; method in brief: as §5
MDA-MB-468 = experiment: Induction of apoptosis in human MDA-MB-468 cells expressing p53 R273H mutant assessed as caspase-3 activation incubated for 24 hrs; type: functional, cell-based; method in brief: as §5
HCT-116 = experiment: Induction of apoptosis in human HCT116 cells expressing wild type p53 assessed as caspase-3 activation incubated for 24 hrs; type: functional, cell-based; method in brief: as §5
SW480 = experiment: Induction of apoptosis in human SW480 cells expressing p53 R273H mutant assessed as caspase-3 activation incubated for 24 hrs; type: functional, cell-based; method in brief: as §5
NCI-H596 [26] = experiment: Effect on Bax protein expression in human NCI-H596 cells by immunoblot analysis; type: functional, cell-based
Method in brief: (§6)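 H596 lung cancer cells treated with 15 µM; whole-cell lysates in HEPES pH 7.4/Triton X-100 lysis buffer with protease and phosphatase inhibitors; equal protein resolved on 4–12% Bis-Tris gels, transferred to PVDF, immunoblotted; ECL detection.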

[27] = system: Cellular tumor antigen p53 (Homo sapiens), P04637 [G245C]; experiment: Induction of p53 G245C mutant depletion in human NCI-H596 cells incubated for 2 to 6 hrs by immunoblot analysis; type: cell-based; method in brief: as §1
[28] = system: Cellular tumor antigen p53 (Homo sapiens), P04637 [G245C]; experiment: Induction of p53 G245C mutant depletion in human NCI-H596 cells at 15 uM by immunoblot analysis; type: cell-based; settings: TDE = time-dependent effect; method in brief: as §1
NCI-H596 [29] = experiment: Effect on DR5 protein expression in human NCI-H596 cells by immunoblot analysis; type: functional, cell-based; method in brief: as §6
NCI-H596 [30] = experiment: Effect on HSP90 protein expression in human NCI-H596 cells by immunoblot analysis; type: functional, cell-based; method in brief: as §6
NCI-H596 [31] = experiment: Effect on JNK protein expression in human NCI-H596 cells by immunoblot analysis; type: functional, cell-based; method in brief: as §6
NCI-H596 [32] = experiment: Effect on p53 mRNA expression in human NCI-H596 cells at 15 uM incubated for 2 to 6 hrs by RT-PCR; type: functional, cell-based
Method in brief: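 H596 cells exposed to 15 µM for 2, 4 and 6 h, vehicle DMSO; total RNA extracted, one-step RT-PCR for p53 and β-actin mRNA.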

S=C=NCc1ccc(Oc2ccccc2)cc1
Activity [1]: Active | Activity [2]: Active | Activity [3]: Active

S=C=NCc1ccc(Cl)cc1
Activity [1]: Active | Activity [2]: Active | Activity [4]: Active

S=C=NCCCc1ccccc1
Activity [1]: Active | Activity [2]: Active | Activity [4]: Active | Activity (MDA-MB-231 [5]): Active

S=C=NCCCCc1ccccc1
Activity [1]: Active | Activity [2]: Active | Activity (MDA-MB-231 [5]): Active

C=CCN=C=S
Activity [1]: inactive | Activity [2]: inactive | Activity [4]: inactive | Activity [6]: inactive

S=C=NCC(c1ccccc1)c1ccccc1
Activity [1]: Active | Activity [2]: Active | Activity [4]: Active | Activity (MDA-MB-231 [5]): Active

S=C=NC(c1ccccc1)(c1ccccc1)c1ccccc1
Activity [1]: inactive | Activity [2]: inactive | Activity [4]: inactive | Activity (MDA-MB-231 [5]): inactive

C[S+]([O-])CCCCN=C=S (centres undefined)
Activity [1]: inactive | Activity [2]: inactive | Activity [4]: inactive | Activity [3]: inactive | Activity (MDA-MB-231 [5]): inactive | Activity [6]: inactive

CNCCc1ccccc1
Activity [7]: inactive | Activity [8]: inactive | Activity [1]: inactive

COc1ccc(CN=C=S)cc1
Activity [1]: Active | Activity [2]: Active | Activity [4]: Active

S=C=Nc1ccccc1
Activity [1]: inactive | Activity [2]: inactive | Activity [4]: inactive

C[C@@H](N=C=S)c1ccccc1
Activity [1]: inactive | Activity [2]: inactive | Activity [3]: Active

S=C=NCc1ccccc1
Activity [1]: Active | Activity [2]: Active | Activity [4]: Active | Activity [3]: Active | Activity (MDA-MB-231 [5]): Active | Activity [9]: Active | Activity [10]: Active

S=C=NCCc1ccccc1
Activity [11]: inactive | Activity [12]: tde | Activity [13]: tde | Activity (DU-145): tde | Activity [14]: tde | Activity [15]: tde | Activity [16]: inactive | Activity [17]: inactive | Activity [18]: inactive | Activity [19]: Active | Activity (H1299 [20]): Active | Activity (H1299 [21]): inactive | Activity (H1299 [22]): Active | Activity (H1299 [23]): Active | Activity [1]: Active | Activity [2]: Active | Activity [4]: Active | Activity (A549): inactive | Activity (NCI-H596 [24]): Active | Activity (MCF7): inactive | Activity (MDA-MB-231 [25]): Active | Activity (MDA-MB-468): Active | Activity (HCT-116): inactive | Activity (SW480): Active | Activity (NCI-H596 [26]): inactive | Activity [27]: Dose-dependent effect | Activity [28]: tde | Activity (NCI-H596 [29]): inactive | Activity (NCI-H596 [30]): inactive | Activity (NCI-H596 [31]): inactive | Activity (NCI-H596 [32]): inactive

S=C=NCCCCCc1ccccc1
Activity [1]: Active | Activity [2]: Active

S=C=NCC1CCCCC1
Activity [1]: inactive | Activity [2]: inactive | Activity [4]: inactive | Activity (MDA-MB-231 [5]): inactive

S=C=NCCCCCCc1ccccc1
Activity [1]: Active | Activity [2]: Active
